Reference: ChEMBL document CHEMBL1154352, “Toll-like receptor 7 selective synthetic oligoribonucleotide agonists: synthesis and structure-activity relationship studies” (J Med Chem, 2009)
Activity calls are given as the source filed them. The rule behind the calls is not given here.

Columns and labels:
[1] = tested on: Splenocyte; assay: Immunomodulatory activity in C57BL/6 mouse splenocytes bearing TLR7 receptor assessed as IL12 release at 100 ug/ml after 24 hrs by ELISA; format: functional, cell-based
Summary of the method: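 C57BL/6 splenocytes in RPMI 1640 with 10% FBS, penicillin/streptomycin, 2 mM L-glutamine, plated at 5 × 10^6 cells/mL; compounds in PBS added, 37 °C for 24 h. Supernatant IL-12 and IL-6 by ELISA; representative of three independent experiments.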

[2] = target: T1, Toll-like receptor 7 (Homo sapiens) (UniProt Q9NYK1); assay: Activation of human TLR7 expressed in HEK293XL assessed as fold induction of NF-kappaB activity at 50 ug/ml after 18 hrs by reporter gene assay relative to control
T1 sequence (whole entry): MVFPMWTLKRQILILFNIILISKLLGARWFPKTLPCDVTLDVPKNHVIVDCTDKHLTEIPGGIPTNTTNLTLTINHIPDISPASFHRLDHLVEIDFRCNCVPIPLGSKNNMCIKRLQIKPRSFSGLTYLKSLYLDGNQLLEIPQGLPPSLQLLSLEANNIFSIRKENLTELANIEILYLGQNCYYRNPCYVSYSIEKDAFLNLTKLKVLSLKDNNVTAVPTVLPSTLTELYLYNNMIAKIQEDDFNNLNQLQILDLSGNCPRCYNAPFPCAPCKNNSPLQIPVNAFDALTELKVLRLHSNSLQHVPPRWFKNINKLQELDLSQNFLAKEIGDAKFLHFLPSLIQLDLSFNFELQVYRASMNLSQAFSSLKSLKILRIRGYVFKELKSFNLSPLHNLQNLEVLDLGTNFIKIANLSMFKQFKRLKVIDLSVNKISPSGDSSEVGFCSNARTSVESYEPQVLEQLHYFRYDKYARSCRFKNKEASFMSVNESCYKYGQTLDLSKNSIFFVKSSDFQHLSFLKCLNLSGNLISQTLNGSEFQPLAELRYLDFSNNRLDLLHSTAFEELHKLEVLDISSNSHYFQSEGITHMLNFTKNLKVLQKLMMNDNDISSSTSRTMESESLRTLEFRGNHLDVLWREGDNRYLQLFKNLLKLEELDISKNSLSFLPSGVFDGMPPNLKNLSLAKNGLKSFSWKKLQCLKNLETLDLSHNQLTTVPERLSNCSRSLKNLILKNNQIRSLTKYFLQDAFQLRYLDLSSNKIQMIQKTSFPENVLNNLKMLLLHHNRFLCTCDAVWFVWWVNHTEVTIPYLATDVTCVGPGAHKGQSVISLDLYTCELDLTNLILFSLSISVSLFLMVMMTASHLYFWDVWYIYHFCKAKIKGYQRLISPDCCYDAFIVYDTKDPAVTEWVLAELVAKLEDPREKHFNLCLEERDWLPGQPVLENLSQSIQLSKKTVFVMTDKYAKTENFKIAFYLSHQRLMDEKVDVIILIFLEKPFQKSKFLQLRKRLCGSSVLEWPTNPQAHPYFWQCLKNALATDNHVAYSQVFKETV
Summary of the method: (§1)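 HEK293 cells stably expressing human TLR7 or TLR8, transiently transfected with SEAP reporter plasmid; medium replaced, SIMRA compounds added, 18 h incubation. Supernatant SEAP measured by QuantiBlue; expressed as fold increase in NF-κB activity over PBS control. Tabulated data at 50 μg/mL, representative of three independent experiments.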

[3] = target: Toll-like receptor 3 (Homo sapiens) (UniProt O15455); assay: Activation of human TLR3 expressed in HEK293 assessed as induction of NF-kappaB activity reporter gene assay; format: cell-based
[4] = target: T2, Toll-like receptor 8 (Homo sapiens) (UniProt Q9NR97); assay: Activation of human TLR8 expressed in HEK293XL assessed as fold induction of NF-kappaB activity at 50 ug/ml after 18 hrs by reporter gene assay relative to control; summary of the method: as §1
T2 sequence (whole entry): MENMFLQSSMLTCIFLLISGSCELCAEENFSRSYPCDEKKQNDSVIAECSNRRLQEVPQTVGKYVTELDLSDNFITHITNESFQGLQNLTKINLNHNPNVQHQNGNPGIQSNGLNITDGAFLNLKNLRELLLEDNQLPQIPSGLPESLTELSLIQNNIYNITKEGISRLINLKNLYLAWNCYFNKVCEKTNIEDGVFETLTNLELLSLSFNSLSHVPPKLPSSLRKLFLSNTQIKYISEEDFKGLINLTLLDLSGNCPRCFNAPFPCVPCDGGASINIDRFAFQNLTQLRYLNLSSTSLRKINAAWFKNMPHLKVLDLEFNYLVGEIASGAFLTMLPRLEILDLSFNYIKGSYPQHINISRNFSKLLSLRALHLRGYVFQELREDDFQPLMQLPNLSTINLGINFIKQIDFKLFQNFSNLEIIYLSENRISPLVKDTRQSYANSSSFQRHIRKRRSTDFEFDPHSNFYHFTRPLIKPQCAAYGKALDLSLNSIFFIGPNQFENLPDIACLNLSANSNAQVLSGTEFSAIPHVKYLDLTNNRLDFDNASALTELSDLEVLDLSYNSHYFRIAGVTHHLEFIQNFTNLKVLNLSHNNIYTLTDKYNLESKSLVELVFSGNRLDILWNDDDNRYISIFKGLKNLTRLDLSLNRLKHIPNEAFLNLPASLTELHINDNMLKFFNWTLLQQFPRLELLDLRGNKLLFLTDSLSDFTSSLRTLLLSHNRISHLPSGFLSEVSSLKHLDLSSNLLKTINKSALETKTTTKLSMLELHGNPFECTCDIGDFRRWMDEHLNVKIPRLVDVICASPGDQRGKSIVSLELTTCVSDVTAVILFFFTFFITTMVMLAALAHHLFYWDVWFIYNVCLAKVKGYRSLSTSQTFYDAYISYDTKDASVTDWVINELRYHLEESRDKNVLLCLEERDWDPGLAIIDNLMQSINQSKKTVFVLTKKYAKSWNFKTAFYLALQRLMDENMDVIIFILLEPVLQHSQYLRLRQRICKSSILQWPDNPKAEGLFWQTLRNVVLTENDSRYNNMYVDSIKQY

Chain of Toll-like receptor 3 (Homo sapiens) (O15455 whole entry): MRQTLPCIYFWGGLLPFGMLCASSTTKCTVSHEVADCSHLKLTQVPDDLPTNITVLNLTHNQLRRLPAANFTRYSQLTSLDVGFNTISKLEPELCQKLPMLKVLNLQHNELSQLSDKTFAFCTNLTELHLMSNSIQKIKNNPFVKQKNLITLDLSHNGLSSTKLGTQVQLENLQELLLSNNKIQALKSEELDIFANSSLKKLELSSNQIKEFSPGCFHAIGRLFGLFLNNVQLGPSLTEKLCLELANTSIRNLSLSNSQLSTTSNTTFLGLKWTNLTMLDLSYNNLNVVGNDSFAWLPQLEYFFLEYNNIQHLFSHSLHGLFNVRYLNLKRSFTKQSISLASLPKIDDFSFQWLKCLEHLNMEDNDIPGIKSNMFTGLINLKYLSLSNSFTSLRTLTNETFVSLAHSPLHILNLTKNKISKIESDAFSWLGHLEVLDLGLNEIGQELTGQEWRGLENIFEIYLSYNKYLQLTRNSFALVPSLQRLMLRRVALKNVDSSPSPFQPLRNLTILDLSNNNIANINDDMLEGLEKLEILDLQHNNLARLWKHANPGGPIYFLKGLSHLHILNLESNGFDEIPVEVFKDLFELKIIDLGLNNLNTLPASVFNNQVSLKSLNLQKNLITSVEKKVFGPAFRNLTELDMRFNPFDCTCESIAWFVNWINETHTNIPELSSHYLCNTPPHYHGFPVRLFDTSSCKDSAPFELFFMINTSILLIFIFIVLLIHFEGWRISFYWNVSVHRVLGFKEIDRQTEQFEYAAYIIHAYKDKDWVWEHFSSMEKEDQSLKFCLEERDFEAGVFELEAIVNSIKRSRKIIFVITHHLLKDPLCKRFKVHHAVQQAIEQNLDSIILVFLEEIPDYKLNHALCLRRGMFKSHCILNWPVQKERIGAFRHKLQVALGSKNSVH

SMILES	Activity [1]	fold change (FC) [2]	Activity [3]	fold change (FC) [4]
Nc1ccn([C@@H]2O[C@H](COP(=O)(S)O[C@H]3[C@@H](O)[C@H](n4cnc5c(N)ncnc54)O[C@@H]3CO)[C@@H](OP(=O)(S)OC[C@H]3O[C@@H](n4ccc(=O)[nH]c4=O)[C@H](O)[C@@H]3OP(=O)(S)OC[C@H]3O[C@@H](n4ccc(=O)[nH]c4=O)[C@H](O)[C@@H]3OP(=O)(S)OC[C@H]3O[C@@H](n4ccc5c(=O)[nH]c(N)nc54)[C@H](O)[C@@H]3OP(=O)(S)OC[C@H]3O[C@@H](n4cnc5c(N)ncnc54)[C@H](O)[C@@H]3OP(=O)(S)OC[C@H]3O[C@@H](n4cnc5c(N)ncnc54)[C@H](O)[C@@H]3OP(=O)(S)OC[C@H]3O[C@@H](n4ccc(N)nc4=O)[C@H](O)[C@@H]3OP(=O)(S)OC[C@H]3O[C@@H](n4ccc(=O)[nH]c4=O)[C@H](O)[C@@H]3OP(=O)(S)OC[C@H]3O[C@@H](n4ccc(=O)[nH]c4=O)[C@H](O)[C@@H]3OP(=O)(S)OC[C@H]3O[C@@H](n4ccc5c(=O)[nH]c(N)nc54)[C@H](O)[C@@H]3OP(=O)(S)OCC(O)COP(=O)(S)O[C@H]3[C@@H](O)[C@H](n4ccc5c(=O)[nH]c(N)nc54)O[C@@H]3COP(=O)(S)O[C@H]3[C@@H](O)[C@H](n4ccc(=O)[nH]c4=O)O[C@@H]3COP(=O)(S)O[C@H]3[C@@H](O)[C@H](n4ccc(=O)[nH]c4=O)O[C@@H]3COP(=O)(S)O[C@H]3[C@@H](O)[C@H](n4ccc(N)nc4=O)O[C@@H]3COP(=O)(S)O[C@H]3[C@@H](O)[C@H](n4cnc5c(N)ncnc54)O[C@@H]3COP(=O)(S)O[C@H]3[C@@H](O)[C@H](n4cnc5c(N)ncnc54)O[C@@H]3COP(=O)(S)O[C@H]3[C@@H](O)[C@H](n4ccc5c(=O)[nH]c(N)nc54)O[C@@H]3COP(=O)(S)O[C@H]3[C@@H](O)[C@H](n4ccc(=O)[nH]c4=O)O[C@@H]3COP(=O)(S)O[C@H]3[C@@H](O)[C@H](n4ccc(=O)[nH]c4=O)O[C@@H]3COP(=O)(S)O[C@H]3[C@@H](O)[C@H](n4ccc(N)nc4=O)O[C@@H]3COP(=O)(S)O[C@H]3[C@@H](O)[C@H](n4cnc5c(N)ncnc54)O[C@@H]3CO)[C@H]2O)c(=O)n1 (some centres not stated)	Active	14.7	inactive	4.9
Nc1ccn([C@@H]2O[C@H](COP(=O)(S)O[C@H]3[C@@H](O)[C@H](n4cnc5c(N)ncnc54)O[C@@H]3COP(=O)(S)O[C@H]3[C@@H](O)[C@H](n4cnc5c(N)ncnc54)O[C@@H]3CO)[C@@H](OP(=O)(S)OC[C@H]3O[C@@H](n4ccc(=O)[nH]c4=O)[C@H](O)[C@@H]3OP(=O)(S)OC[C@H]3O[C@@H](n4ccc5c(=O)[nH]c(N)nc54)[C@H](O)[C@@H]3OP(=O)(S)OC[C@H]3O[C@@H](n4ccc(N)nc4=O)[C@H](O)[C@@H]3OP(=O)(S)OC[C@H]3O[C@@H](n4ccc5c(=O)[nH]c(N)nc54)[C@H](O)[C@@H]3OP(=O)(S)OC[C@H]3O[C@@H](n4cnc5c(N)ncnc54)[C@H](O)[C@@H]3OP(=O)(S)OC[C@H]3O[C@@H](n4ccc(N)nc4=O)[C@H](O)[C@@H]3OP(=O)(S)OC[C@H]3O[C@@H](n4ccc(=O)[nH]c4=O)[C@H](O)[C@@H]3OP(=O)(S)OC[C@H]3O[C@@H](n4ccc(=O)[nH]c4=O)[C@H](O)[C@@H]3OP(=O)(S)OCC(O)COP(=O)(S)O[C@H]3[C@@H](O)[C@H](n4ccc(=O)[nH]c4=O)O[C@@H]3COP(=O)(S)O[C@H]3[C@@H](O)[C@H](n4ccc(=O)[nH]c4=O)O[C@@H]3COP(=O)(S)O[C@H]3[C@@H](O)[C@H](n4ccc(N)nc4=O)O[C@@H]3COP(=O)(S)O[C@H]3[C@@H](O)[C@H](n4cnc5c(N)ncnc54)O[C@@H]3COP(=O)(S)O[C@H]3[C@@H](O)[C@H](n4ccc5c(=O)[nH]c(N)nc54)O[C@@H]3COP(=O)(S)O[C@H]3[C@@H](O)[C@H](n4ccc(N)nc4=O)O[C@@H]3COP(=O)(S)O[C@H]3[C@@H](O)[C@H](n4ccc5c(=O)[nH]c(N)nc54)O[C@@H]3COP(=O)(S)O[C@H]3[C@@H](O)[C@H](n4ccc(=O)[nH]c4=O)O[C@@H]3COP(=O)(S)O[C@H]3[C@@H](O)[C@H](n4ccc(N)nc4=O)O[C@@H]3COP(=O)(S)O[C@H]3[C@@H](O)[C@H](n4cnc5c(N)ncnc54)O[C@@H]3COP(=O)(S)O[C@H]3[C@@H](O)[C@H](n4cnc5c(N)ncnc54)O[C@@H]3CO)[C@H]2O)c(=O)n1 (some centres not stated)	Active	6.5	inactive	0.3
Nc1ccn([C@@H]2O[C@H](COP(=O)(S)O[C@H]3[C@@H](O)[C@H](n4cnc5c(N)ncnc54)O[C@@H]3CO)[C@@H](OP(=O)(S)OC[C@H]3O[C@@H](n4ccc(=O)[nH]c4=O)[C@H](O)[C@@H]3OP(=O)(S)OC[C@H]3O[C@@H](n4ccc5c(=O)[nH]c(N)nc54)[C@H](O)[C@@H]3OP(=O)(S)OC[C@H]3O[C@@H](n4cnc5c(N)ncnc54)[C@H](O)[C@@H]3OP(=O)(S)OC[C@H]3O[C@@H](n4ccc5c(=O)[nH]c(N)nc54)[C@H](O)[C@@H]3OP(=O)(S)OC[C@H]3O[C@@H](n4cnc5c(N)ncnc54)[C@H](O)[C@@H]3OP(=O)(S)OC[C@H]3O[C@@H](n4ccc5c(=O)[nH]c(N)nc54)[C@H](O)[C@@H]3OP(=O)(S)OC[C@H]3O[C@@H](n4ccc(N)nc4=O)[C@H](O)[C@@H]3OP(=O)(S)OC[C@H]3O[C@@H](n4ccc(=O)[nH]c4=O)[C@H](O)[C@@H]3OP(=O)(S)OC[C@H]3O[C@@H](n4ccc(=O)[nH]c4=O)[C@H](O)[C@@H]3OP(=O)(S)OCC(O)COP(=O)(S)O[C@H]3[C@@H](O)[C@H](n4ccc(=O)[nH]c4=O)O[C@@H]3COP(=O)(S)O[C@H]3[C@@H](O)[C@H](n4ccc(=O)[nH]c4=O)O[C@@H]3COP(=O)(S)O[C@H]3[C@@H](O)[C@H](n4ccc(N)nc4=O)O[C@@H]3COP(=O)(S)O[C@H]3[C@@H](O)[C@H](n4ccc5c(=O)[nH]c(N)nc54)O[C@@H]3COP(=O)(S)O[C@H]3[C@@H](O)[C@H](n4cnc5c(N)ncnc54)O[C@@H]3COP(=O)(S)O[C@H]3[C@@H](O)[C@H](n4ccc5c(=O)[nH]c(N)nc54)O[C@@H]3COP(=O)(S)O[C@H]3[C@@H](O)[C@H](n4cnc5c(N)nc(N)nc54)O[C@@H]3COP(=O)(S)O[C@H]3[C@@H](O)[C@H](n4ccc5c(=O)[nH]c(N)nc54)O[C@@H]3COP(=O)(S)O[C@H]3[C@@H](O)[C@H](n4ccc(=O)[nH]c4=O)O[C@@H]3COP(=O)(S)O[C@H]3[C@@H](O)[C@H](n4ccc(N)nc4=O)O[C@@H]3COP(=O)(S)O[C@H]3[C@@H](O)[C@H](n4cnc5c(N)ncnc54)O[C@@H]3CO)[C@H]2O)c(=O)n1 (some centres not stated)	Active	16.8	inactive	2.4
